Test results: publication PMC11429891 (bioRxiv, 2024)
pKd: −log10 of the molar value. Bridge positions count the residues as written; N and C are the ends. Peptide text beside a SMILES is read from it.

Columns and labels:
human recombinant SNAP25 = human recombinant SNAP25 (Homo sapiens, UniProt P60880); experiment: Quartz crystal microbalance binding to SNAP25
How it was run: (§1)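 The 5 MHz Cr/Au quartz crystal was cleaned with isopropanol, ethanol and water. It was treated with 20 mM mercaptopropanesulfonate in 10 mM H₂SO₄ for 30 min, then with 10 µM (monomer) poly(allylamine hydrochloride) at pH 8 for 10 min. Human recombinant SNAP25 or BSA was deposited at 0.01 mg/mL for 10 min. After a baseline in 500 µL PBS, 50 µL of 300 µM peptide stock in PBS was added and mass change recorded.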

[1] = Quartz crystal microbalance, PAH control layer; format: binding; conditions: label-free, peptide 30μM final in PBS
[2] = Quartz crystal microbalance, PAH-BSA control multilayer; format: binding; conditions: label-free, peptide 30μM final in PBS
How it was run: as §1

U87MG cells [3] = experiment: Viability without laser irradiation; format: cell-based; conditions: up to 30μM, 30 min at 37°C, no laser irradiation, 24 h, MTS
[4] = tested on: adhesion of U87MG cells to collagen VI; experiment: U87MG adhesion to collagen VI-coated plates; format: cell-based; conditions: CES 30μM, 24 h, then 48 h, DAPI nuclei count
How it was run: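 Wells were coated with collagen VI (5 µg/cm² from 50 µg/ml in 500 mM acetic acid) for 1 h at room temperature, then washed with PBS. U87MG cells were seeded with or without anti-SNAP25 antibody (5 µg/mL) or 30 µM test peptide. Medium was changed at 24 h and culture continued 48 h. Cells were fixed in 4% PFA, blocked and DAPI-stained, and nuclei were counted per image area (1.2 mm²).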

AD brain vasculature = conditions: ref [9], cited from earlier work
[5] = tested on: connective tissue growth factor (CTGF) bound to the vascular extracellular matrix; conditions: ref [9]; cited from earlier work
[6] = tested on: intracranial U87MG glioblastoma; experiment: In vivo homing, intracranial U87MG glioblastoma; set-up: species or system mice (female athymic nude), human U87MG xenograft; conditions: 30 nmoles i.v., 60 min circulation
How it was run: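 Tumors were induced in female athymic nude mice by intracranial injection of 3×10^5 U87MG cells into the right striatum (2 mm lateral, 2 mm posterior to bregma, 2.5 mm deep) and grown 9 days. Mice received FAM-labelled peptide, 30 nmol in PBS i.v., for 60 min, then PBS perfusion, 4% PFA fixation, sucrose and OCT. 10 µm sections were stained without permeabilization for FAM with CD31 or SNAP25. n=3.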

WT-GBM tumors = experiment: In vivo homing, WT-GBM glioblastoma model; set-up: species or system mice (Fox/Nu); conditions: 30 nmoles i.v., 60 min circulation, n=3
How it was run: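 Fox/Nu mice received 7×10^5 WT-GBM cells stereotactically into the right striatum and were used 6-7 days later. FAM-labelled peptide (30 nmol in PBS) was given i.v. and circulated 60 min. Mice were perfused intracardially with PBS, and organs were fixed in 4% PFA pH 7.4 overnight, sucrose-cryoprotected and OCT-embedded. 10 µm sections were stained without permeabilization for FAM and CD31 (primary 1/100 overnight 4°C; secondary 1/200). n=3.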

MCF10CA1a tumors = experiment: In vivo homing, orthotopic MCF10CA1a breast tumors; set-up: species or system athymic nude mice, human triple-negative breast cancer cells; conditions: 30 nmoles i.v., 60 min circulation, n=3
How it was run: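 Orthotopic breast tumors: athymic nude mice were given 2×10^6 MCF10CA1a cells in PBS into the mammary gland and used 14 days later. FAM-labelled peptide (30 nmol in PBS) was injected i.v. and circulated 60 min, followed by PBS perfusion, overnight 4% PFA fixation, sucrose and OCT embedding. 10 µm sections were immunostained for FAM without permeabilization. n=3.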

healthy brain = experiment: In vivo homing, healthy brain; set-up: species or system mice; conditions: 30 nmoles i.v., 60 min circulation, n=3
How it was run: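 Healthy (non-tumor) mice received FAM-labelled peptide, 30 nmol i.v. in PBS, for 60 min. Mice were perfused with PBS, and brains were fixed in 4% PFA, cryoprotected in sucrose and embedded in OCT. Sections were stained without permeabilization for FAM and SNAP25 (primary 1/100 overnight at 4°C, secondary 1/200). n=3.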

recombinant SNAP25 [7] = experiment: ELISA binding to SNAP25-coated plates; set-up: species or system human; conditions: plates coated with recombinant SNAP25, FAM-labeled peptide
Casein = experiment: ELISA binding to casein-coated plates; conditions: plates coated with Casein, FAM-labeled peptide
U87MG cells [8] = experiment: Photodynamic cytotoxicity; format: cell-based, human; conditions: 24 h, MTS
How it was run: (§2)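 Cells (30.000/well) were attached overnight, then exposed 30 min to peptide–verteporfin conjugates at 3 µM final. Wells were washed 3× with full medium and refreshed. Irradiation used a 690 nm laser, 10 J/cm² at 160 mW/cm². After 24 h further culture, viability was measured by MTS/PMS (2 h, 37 °C, 5% CO₂), reading absorbance at 492 nm.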

LN229 cells = experiment: Photodynamic cytotoxicity; format: cell-based; conditions: 3μM conjugate, 30 min, 3 washes, 690nm laser 10 J/cm^2 (160 mW/cm^2), 24 h, MTS
How it was run: as §2

SK-N-AS cells = experiment: Photodynamic cytotoxicity; format: cell-based; conditions: 3μM conjugate, 30 min, 3 washes, 690nm laser 10 J/cm^2 (160 mW/cm^2), 24 h, MTS
How it was run: as §2

HEK293T cells = experiment: Photodynamic cytotoxicity; format: cell-based; conditions: 3μM conjugate, 30 min, 3 washes, 690nm laser 10 J/cm^2 (160 mW/cm^2), 24 h, MTS
How it was run: as §2

recombinant SNAP25 [9] = experiment: Binding of SNAP25 to ECM array; set-up: species or system human; conditions: recombinant SNAP25 1/200, overnight 4°C, A488 anti-SNAP25 detection
How it was run: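 Array slide of ECM proteins (collagens I, III, IV, V, VI, fibronectin, laminin, vitronectin, tropoelastin) washed in PBS and PBST, then blocked 1 h at room temperature in 5% BSA/5% FBS in PBST. Human recombinant SNAP25 was applied at 1/200 in 1/5-diluted blocking buffer overnight at 4°C. Bound protein was detected with A488 anti-SNAP25 at 1/200 overnight at 4°C, then imaged by fluorescence in the green channel.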

recombinant SNAP25 [10] = experiment: Surface plasmon resonance, immobilized SNAP25; format: binding, human; conditions: read-out: KD (estimative), SPR; one-to-one model, SNAP25 via His-Tag/Ni-NTA, collagen 20μg/ml, 20 °C, OpenSPR
How it was run: (§3)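 SPR was run at 20 °C on an NTA sensor chip conditioned with 10 mM HCl, 200 mM imidazole and EDTA, then activated with 40 mM NiCl₂. His-tagged ligand was captured on channel 2 only: human recombinant SNAP25 at 150 µg/mL, or the control mouse M-CSF (28 kDa, 9-His) at 10 µg/mL. Collagen V or VI at 20 µg/ml in PBS flowed through both channels at 20 µl/min. Data were fitted to a one-to-one model.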

[11] = tested on: control protein (recombinant mouse macrophage colony-stimulating factor (M-CSF)); experiment: Surface plasmon resonance, control protein; format: binding; conditions: control protein of similar molecular weight, immobilized in the same way, 20 °C
How it was run: as §3

U87MG cells [12] = experiment: U87MG cell culture on collagens V and VI, morphology; format: cell-based; conditions: versus plastic (colonies); 5μg/cm^2 collagen coating
How it was run: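 Plates were coated for 1 h at room temperature with bovine collagen VI or human collagen V (5 µg/cm², from 50 µg/ml in 500 mM acetic acid) and washed twice with PBS. U87MG cells were seeded and grown 24 h, then given fresh medium for another 48 h. Cells were fixed in 4% PFA, blocked, DAPI-stained and imaged by fluorescence microscopy.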

Sequence of human recombinant SNAP25 (P60880 whole entry): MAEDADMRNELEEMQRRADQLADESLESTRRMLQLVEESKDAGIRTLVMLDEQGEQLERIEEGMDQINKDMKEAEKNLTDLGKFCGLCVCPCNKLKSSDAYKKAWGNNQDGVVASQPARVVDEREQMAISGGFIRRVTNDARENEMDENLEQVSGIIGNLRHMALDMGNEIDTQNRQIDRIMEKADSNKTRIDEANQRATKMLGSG

CC(=O)N[C@H]1CSSC[C@@H](C(N)=O)NC(=O)[C@H](CCC(=O)O)NC(=O)[C@H](CO)NC(=O)[C@H](CC(C)C)NC(=O)[C@H](CC(C)C)NC(=O)[C@@H]2CCCN2C(=O)[C@H](CO)NC(=O)[C@H](CCC(=O)O)NC1=O [CES] (Ac-CESPLLSEC-NH2; disulfide 1-9)
pKd (human recombinant SNAP25): 7.62 | dissociation rate upon washing with PBS, QCM (human recombinant SNAP25; SNAP25 on PAH layer, washing with PBS): slow dissociation rate | binding to control layer PAH, QCM [1]: did not bind to the control layers | binding to control multilayer PAH-BSA, QCM [2]: did not bind to the control layers | cytotoxicity of peptide alone, U87MG (U87MG cells [3]): did not elicit cytotoxicity | effect on adhesion of U87MG cells to collagen VI-coated plates [4]: affected the adhesion of U87MG cells to collagen VI-coated plates | homing to blood vessels of AD brain (AD brain vasculature; genetically modified mouse AD model, in vivo phage library screen, will be reported elsewhere): specifically accumulates (homes) in the blood vessels of AD brain

CDAGRKQKC [reference compound]
recognition of AD brain vasculature (AD brain vasculature; mouse AD model): recognize the vasculature of AD brain very early in the development of the disease | target molecule (receptor) [5]: connective tissue growth factor (CTGF) bound to the vascular extracellular matrix

FAM-Ahx-CESPLLSEC-NH2 (disulfide) [FAM-CES]
co-distribution with blood vessel marker CD31 in U87MG tumor ([6]; n=3, FAM/CD31 immunostaining): co-distributing with the blood vessel marker CD31 | colocalization with SNAP25 in U87MG tumors ([6]; n=3, FAM/SNAP25 immunostaining): apparent colocalization with SNAP25 in U87MG tumors | colocalization with CD31 in WT-GBM (WT-GBM tumors): showed colocalization with CD31 | homing to WT-GBM tumors (WT-GBM tumors): targeted WT-GBM tumors | tumor homing, orthotopic breast cancer (MCF10CA1a tumors): no tumor homing | homing to healthy brain (healthy brain): no homing to healthy brain | binding to SNAP25, ELISA (recombinant SNAP25 [7]): bound to SNAP25 | binding to Casein, ELISA (Casein): not to Casein

FAM-iRGD: FAM-labeled iRGD, another peptide with similar molecular weight and isoelectric point [reference compound]
binding to SNAP25, ELISA (recombinant SNAP25 [7]): did not bind to SNAP25

Vert-Ahx-CESPLLSEC-NH2 (disulfide) [CES-V]
toxicity, irradiated, U87MG (U87MG cells [8]; 3μM conjugate, 30 min, 3 washes, 690nm laser 10 J/cm^2 (160 mW/cm^2)): significant toxicity | difference in toxicity between irradiated CES-V and irradiated CtrlPep-V (U87MG cells [8]; 3μM, 690nm laser, compared across U87MG, LN229, SK-N-AS, HEK293T): only reached significance for U87MG | toxicity, irradiated, LN229 (LN229 cells): significant toxicity | toxicity, irradiated, SK-N-AS (SK-N-AS cells): no toxicity | toxicity, irradiated, HEK293T (HEK293T cells): no toxicity

collagen I: ECM protein on array
binding of SNAP25 to ECM proteins, array (recombinant SNAP25 [9]): non-binding

collagen III: ECM protein on array
binding of SNAP25 to ECM proteins, array (recombinant SNAP25 [9]): non-binding

collagen IV: ECM protein on array
binding of SNAP25 to ECM proteins, array (recombinant SNAP25 [9]): non-binding

collagen V: Human type V Collagen-Lyophilized (Southern Biotech, Cat # 1270–01)
binding of SNAP25 to ECM proteins, array (recombinant SNAP25 [9]): binding of SNAP25 to collagens V and VI | pKd (recombinant SNAP25 [10]): 5.14 | binding to control protein, SPR [11]: no binding | U87MG growth morphology on collagen-coated plates (U87MG cells [12]): formed monolayers and presented particles attached to the plate

collagen VI: Bovine Type VI Collagen-Solution (Southern Biotech Cat # 1300–02S)
binding of SNAP25 to ECM proteins, array (recombinant SNAP25 [9]): binding of SNAP25 to collagens V and VI | pKd (recombinant SNAP25 [10]): 7.82 | binding to control protein, SPR [11]: no binding | U87MG growth morphology on collagen-coated plates (U87MG cells [12]): formed monolayers and presented particles attached to the plate
